HIF act = HIF pathway transcriptional activators, primary screen, cell-based, U2OS HRE-luciferase, luminescence; activation, % at 7.5 µM (by protocol); U2OS HRE-luciferase reporter; normalized: DMSO 0%, desferrioxamine 100%; 300,000 tested, 0.32% active;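 active = mean activation of at least 10% of the iron chelator positive control signal, with at least half of replicates also reaching 10%; inconclusive = mean and replicate majority disagree about reaching 10%; inactive = mean and most replicates under 10%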
AI-2 QS mod = Vibrio harveyi AI-2 quorum sensing modulators, primary screen, JMH597 strain, luminescence/OD600 ratio; Vibrio harveyi JMH597 AI-2 luminescence/OD600 ratio, 9 h; hits give low values; strain lacks LuxN and CqsS sensors; 0 = neutral-control median; activity change, % at 7.5 µM; AID 2094, 2009; 300,000 tested, 0.4% active; in the data active = activity change below about -75%, passing the limit was not always enough; inconclusive = no clear call, values can overlap the other calls;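 also: luminescence divided by OD600 gain over 9 h not by final OD600 alone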
ARNT TACC3 PPI = disruptors of ARNT/TACC3 protein interaction, primary screen, biochemical, AlphaScreen, single concentration | 390,000 tested, 0.66% active | inhibition, % at 9.99 µM | AlphaScreen His-ARNT PAS-B/GST-TACC3 binding, luminescence; TACC3 fragment carries E629A point mutation | Transforming acidic coiled-coil-containing protein 3 (Homo sapiens), Q9Y6A5;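 active = mean inhibition of replicates at least 50% and at least half of replicates each reaching 50%; inconclusive = half or more replicates reach 50% but mean below 50%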;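 also: 0% = complete ARNT plus TACC3 wells and 100% = ARNT alone without TACC3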
T cruzi repl = inhibitors of intracellular T. cruzi growth, primary screen, luminescence, NIH3T3 host cells; 300,000 tested, 1.4% active; T. cruzi beta-gal in NIH3T3, 90 h; inhibition, % (no concentration beside the values); AID 1885, 2009;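 active = mean inhibition across valid replicates above about 55%, limit read from the data; inconclusive = mean below that limit but half or more replicates reach it; inactive = mean below it, under half of replicates reach it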;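 also: signal also drops with host cell toxicity which is not excluded here; 0% = plate median of DMSO wells and 100% = zero luminescence signal; higher percent means less beta-gal luminescence so fewer parasites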
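Material: NIH/3T3 host cells with β-galactosidase reporter T. cruzi; Input: 5,000 host fibroblasts per well; Medium: DMEM, 2% fetal bovine serum; Compound: 50 nL DMSO compound solution per well; Schedule: 3 h host attachment, then at least 90 h co-culture; Detection: luminescent β-galactosidase signal after 60 min lysis.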
ARNT Alpha ctr = AlphaScreen signal interference compounds, dose response, artefact control for ARNT-TACC3 interaction inhibitor project, biochemical, luminescence, cherry-pick; shares compounds with ARNT TACC3 PPI; His-ARNT PASB-GST AlphaScreen artifact counter-screen; AC50, µM (titrated, usually from 68 µM), inactives show at the highest dose activity change, negative = signal decrease; 1,200 tested, 50% active;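 active = every separate test run was called active for a drop in luminescence, with AC50 within twice the top valid dose, actives reach about 71 µM in these data; inconclusive = the separate test runs disagree in their calls; inactive = all runs inactive, including signal change in the wrong direction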
Numbers without * were called inactive; u = inconclusive; x = no result shown; + = active, no number; [ ] = another dose, or the depositor's remark. Most compounds without a hit are left out; they make up all but 2% or so of the library.

SMILES | HIF act | AI-2 QS mod | ARNT TACC3 PPI | T cruzi repl | ARNT Alpha ctr
O=C(N/N=C/c1cc(Br)ccc1OC(=O)c1ccc(Br)cc1)c1ccncc1 | 19.3* | -3.6 | 61.1* | -6.0 | 56.4µM*
O=C(C[C@@H]1C[C@H]2c3cc(NC(=O)Nc4ccccc4F)ccc3O[C@H]2[C@H](CO)O1)NCc1ccncc1 | x | x | -9.3 | x | x
C[C@@H]1CN([C@H](C)CO)C(=O)c2cc(NC(=O)c3ccccc3)ccc2O[C@@H](C)CCCCO[C@@H]1CN(C)C(=O)Nc1cccc2ccccc12 | x | x | 2.2 | x | x
O=C(NCC(c1cccnc1)N1CCN(c2ccccc2)CC1)OCc1ccccc1 (stereo not given) | 0.1 | 6.5 | 5.0 | 54.2 | x
CC1OC(CC(=O)O)CC2=C1C(=O)c1c(O)cccc1C2=O (stereo not given) | x | x | 33.2* | x | -16.6%
CCOc1cc(CNCc2ccccn2)cc(Cl)c1OCC | 0.5 | 22.0 | 53.1* | -8.5 | -21.4%
O=[N+]([O-])c1cccc(/C=N/Nc2nc(NCc3ccccc3)nc(N3CCOCC3)n2)c1O | 18.6* | 45.4 | 59.1* | 41.0 | 14.2µM*
COc1ccc([N+](=O)[O-])cc1/C=N/NC(=O)CNC(=O)c1cccc(F)c1 | -0.6 | -34.5 | 51.3* | -12.6 | -11.9%
COc1ccc(Br)cc1CNc1ccc(O)cc1 | x | x | 13.6* | x | 52.8µM*
C[C@H](CO)N1C[C@H](C)[C@H](CN(C)Cc2ccncc2)Oc2c(NC(=O)Nc3ccc4c(c3)OCO4)cccc2C1=O | x | x | -5.9 | x | x
COc1cc(NC(=O)C(=O)Nc2ccc3nc4n(c(=O)c3c2)CCCCC4)cc(OC)c1OC | -1.4 | 19.6 | 50.4* | -6.0 | -7.0%
Cc1sc2ncnc(N/N=C/c3ccccc3O)c2c1C | -0.1 | u | 54.0* | 32.4 | 40.5µM*
O=C(CSc1cccc2cccnc12)N/N=C/c1ccncc1 | x | -27.1 | 61.7* | x | -15.8%
CCOc1cc(/C=N/NC(=O)CSc2cccc3cccnc23)ccc1O | -0.7 | 16.3 | 63.1* | -16.5 | -31.0%
COCC#Cc1cnc2c(c1)C(=O)N([C@H](C)CO)C[C@@H](C)[C@@H](CN(C)C(=O)c1cccc(F)c1)O2 | x | x | -4.0 | x | x
CCNC1=C(Cl)C(=O)c2ccccc2C1=O | -0.2 | -10.1 | 14.6 | -14.3 | x
N/C(=N\OS(=O)(=O)c1ccc(Cl)cc1)c1ccccn1 | x | x | 53.1* | x | -18.3%
O=C(COC(=O)c1ccc([N+](=O)[O-])s1)NC(=O)NCc1ccccc1 | -0.3 | 43.1 | x | 49.6 | x
COc1cc(/C=N/NC(N)=S)cc(Br)c1OCc1ccccc1F | -0.6 | 53.7 | -24.5 | 38.9 | x
COc1ccccc1CN1[C@@H](CO)[C@@H]2c3ccccc3N(C(=O)c3ccc(F)cc3)C[C@@H]21 | x | x | -2.3 | x | x
CC(=O)Nc1ccc2nc3ccccc3nc2c1 | 2.5 | 11.2 | 32.1* | -1.8 | -13.8%
Cc1ccc(NC2=C(Cl)C(=O)c3ccccc3C2=O)cc1 | -5.4 | 12.0 | -0.6 | -28.6 | x
CCCCCc1cc(=O)oc2c(C(CCN3CCCC3)c3ccc(N(C)C)cc3)c(OC)cc(OC)c12 (stereo not given) | -1.9 | 2.7 | 51.3* | 52.6 | 9.6µM*
C[C@H](CO)N1C[C@H](C)[C@H](CN(C)C(=O)Nc2cccc3ccccc23)OCCCC[C@H](C)Oc2ccc(NC(=O)CCCN(C)C)cc2C1=O | x | x | 58.7* | x | -22.9%[38 µM]
COc1ccccc1CNC(=O)CSc1ccc(-c2ccccn2)nn1 | -0.1 | 33.2 | 72.6* | -1.4 | 59.5µM*
SMILES | HIF act | AI-2 QS mod | ARNT TACC3 PPI | T cruzi repl | ARNT Alpha ctr
Cc1ccc(S(=O)(=O)N(C)C[C@H]2OCCCC[C@@H](C)Oc3ccc(NS(=O)(=O)c4cccs4)cc3C(=O)N([C@@H](C)CO)C[C@H]2C)cc1 | x | x | 15.7 | x | x
O=C(C[C@H]1CC[C@@H](NC(=O)c2ccccc2)[C@H](CO)O1)Nc1ccc(-c2ccccc2)cc1 | x | x | 50.6* | x | -1.0%[42 µM]
O=C(N[C@H]1CC[C@@H](CCn2cc(-c3ccccc3)nn2)O[C@@H]1CO)c1cnccn1 | x | x | + | x | -3.3%[42 µM]
CCC(=O)Nc1cc(-c2nn(C)c(=O)c3ccccc23)ccc1N1CCOCC1 | -0.8 | 9.7 | -3.1 | -4.3 | x
CCCN(C)C[C@H]1Oc2ncc(-c3cccnc3)cc2C(=O)N([C@H](C)CO)C[C@H]1C | x | x | 0.6 | x | x
CC(C)(C)C1=CC(=Nc2ccccc2N)C=C(C(C)(C)C)C1=O | -0.2 | -4.7 | 53.7* | -4.9 | 1.52µM*
Cc1ccccc1NC(=O)CSc1ccc(-c2ccccn2)nn1 | -0.3 | 0.4 | 61.1* | 5.5 | 35.1µM*
COc1ccc(NC(=O)Nc2ccc3c(c2)C(=O)N([C@@H](C)CO)C[C@H](C)[C@H](CN(C)C(=O)Nc2ccc(OC)cc2)OCCCC[C@H](C)O3)cc1 | x | x | 3.8 | x | x
COc1cc(/C=N/NC(=O)c2cncc(Br)c2)cc([N+](=O)[O-])c1O | -0.3 | -202.3* | 58.3* | -4.6 | 35.9µM*
Cc1c(CCC(=O)O)c(=O)oc2c(C)c3occ(-c4ccc(Cl)cc4)c3cc12 | 0.6 | 58.9 | 56.2* | 5.2 | 61.9µM*
O=C(N[C@H]1CC[C@H](CCn2cc(-c3ccccn3)nn2)O[C@H]1CO)c1ccccc1 | x | x | 54.0* | x | -10.3%[38 µM]
O=C(CN1CCCCCC1)Nc1cccc([N+](=O)[O-])c1 | 0.4 | 0.1 | -6.5 | 2.9 | x
O=C(N/N=C/c1ccc(O)c([N+](=O)[O-])c1)c1ccncc1 | -0.1 | 31.6 | 26.8 | -10.6 | x
O=C(CSc1ccc(-c2ccccn2)nn1)N1CCCc2ccccc21 | 2.6 | 3.9 | 59.3* | 5.4 | 29.6µM*
c1ccc(-c2ccc(CNc3nc(-c4ccccn4)nnc3-c3ccccc3)cc2)cc1 | x | x | x | x | 3.35µM*
Cc1nccn1CCCN1C(=O)CNC1=S | 0.1 | 13.6 | 0.4 | -5.6 | x
O=C(Nc1ccc2c(c1)[C@@H]1C[C@@H](CC(=O)N3CCOCC3)O[C@@H](CO)[C@@H]1O2)c1ccc2c(c1)OCO2 | x | x | -0.3 | x | x
CC(C)C#Cc1cnc2c(c1)C(=O)N([C@@H](C)CO)C[C@@H](C)[C@@H](CN(C)C(=O)C1CCC1)O2 | x | x | 0.3 | x | x
Cn1c(CCNC(=O)c2ccc(Cl)c(Cl)c2)nnc1SCc1ccc(Cl)c(Cl)c1 | 0.4 | 21.0 | 60.5* | 49.1 | -1.9%
N[C@@H]1CC[C@H](CCn2cc(-c3ccccn3)nn2)O[C@H]1CO | x | x | 74.6* | x | 6.56µM*
Clc1ccc(OCc2nc(-c3ccccn3)n[nH]2)cc1 | 1.2 | -61.9 | 66.3* | 24.1 | 28.4µM*
C=CCSc1nnc(-c2cccc3ccccc23)o1 | x | x | 57.5* | x | 33.7µM*
CCOc1ccccc1/C=N/NC(=O)CSc1n[nH]c(=O)[nH]c1=O | -0.2 | 9.5 | -1.4 | -13.9 | x
CCOc1cc(CNCc2ccccn2)cc(Cl)c1OC | -1.5 | 16.3 | 53.1* | 7.7 | -30.1%
